Results: ChEMBL document CHEMBL2439956, “Synthesis and biological evaluation of novel formyl-pyrazoles bearing coumarin moiety as potent antimicrobial and antioxidant agents” (2013)
Values after ≈ are worked out from the molar mass of the structure shown. Active and inactive are the calls of the source. The calls are words filed in the database; no cut-off is given here.

Assays:
Streptococcus pyogenes [1] = assay: Antibacterial activity against Streptococcus pyogenes by broth dilution technique; format: functional
In short: (§1)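 Broth dilution technique; each MIC (µg/mL) is the mean of three determinations run in triplicate against the bacterial and fungal strains.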

Aspergillus niger = assay: Antifungal activity against Aspergillus niger by broth dilution technique; format: functional; in short: as §1
Staphylococcus aureus = assay: Antibacterial activity against Staphylococcus aureus by broth dilution technique; format: functional; in short: as §1
Aspergillus flavus [2] = assay: Antifungal activity against Aspergillus flavus at 200 ug/ml by broth dilution technique; format: functional, organism-based
Escherichia coli [3] = assay: Antibacterial activity against Escherichia coli by broth dilution technique; format: functional; in short: as §1
Cryptococcus neoformans = assay: Antifungal activity against Cryptococcus neoformans by broth dilution technique; format: functional; in short: as §1
Candida albicans [4] = assay: Antifungal activity against Candida albicans at 200 ug/ml by broth dilution technique; format: functional, organism-based
Pseudomonas aeruginosa = assay: Antibacterial activity against Pseudomonas aeruginosa by broth dilution technique; format: functional; in short: as §1
Candida albicans [5] = assay: Antifungal activity against Candida albicans by broth dilution technique; format: functional; in short: as §1
Aspergillus flavus [6] = assay: Antifungal activity against Aspergillus flavus by broth dilution technique; format: functional; in short: as §1
[7] = system: Radical scavenging activity; assay: Antioxidant activity assessed as DPPH radical scavenging activity at 40 ug/ml relative to butylated hydroxytoluene; format: functional
In short: (§2)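 DPPH radical scavenging assay with BHT as standard antioxidant. Samples were tested at five concentrations (10, 20, 30, 40 and 50 µg/mL) in triplicate, alongside a control at 0 µg/mL. Read-out is % radical scavenging, reported as mean ± SD.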

[8] = system: Radical scavenging activity; assay: Antioxidant activity assessed as DPPH radical scavenging activity at 10 ug/ml relative to butylated hydroxytoluene; format: functional; in short: as §2
[9] = system: Radical scavenging activity; assay: Antioxidant activity assessed as DPPH radical scavenging activity at 20 ug/ml relative to butylated hydroxytoluene; format: functional; in short: as §2
[10] = system: Radical scavenging activity; assay: Antioxidant activity assessed as DPPH radical scavenging activity at 30 ug/ml relative to butylated hydroxytoluene; format: functional; in short: as §2
[11] = system: Radical scavenging activity; assay: Antioxidant activity assessed as DPPH radical scavenging activity at 50 ug/ml relative to butylated hydroxytoluene; format: functional; in short: as §2
Streptococcus pyogenes [12] = assay: Antibacterial activity against Streptococcus pyogenes at 200 ug/ml by broth dilution technique; format: functional, organism-based
Escherichia coli [13] = assay: Antibacterial activity against Escherichia coli at 200 ug/ml by broth dilution technique; format: functional, organism-based

| MIC (Streptococcus pyogenes [1]) | MIC (Aspergillus niger) | MIC (Staphylococcus aureus) | MIC (Escherichia coli [3]) | MIC (Cryptococcus neoformans) | MIC (Pseudomonas aeruginosa) | MIC (Candida albicans [5]) | MIC (Aspergillus flavus [6]) | Structure (SMILES) | Activity (Aspergillus flavus [2]) | Activity (Candida albicans [4]) | Activity [7] [%] | Activity [8] [%] | Activity [9] [%] | Activity [10] [%] | Activity [11] [%] | Activity (Streptococcus pyogenes [12]) | Activity (Escherichia coli [13]) |
| --- | --- | --- | --- | --- | --- | --- | --- | --- | --- | --- | --- | --- | --- | --- | --- | --- | --- |
| 50 µg/mL (≈ 155 µM) | 75 µg/mL (≈ 233 µM) | 40 µg/mL (≈ 124 µM) | 75 µg/mL (≈ 233 µM) | 40 µg/mL (≈ 124 µM) | 100 µg/mL (≈ 310 µM) |  |  | C/C(=N/Nc1ccccc1C)c1c(O)ccc2c(C)cc(=O)oc12 | inactive | inactive |  |  |  |  |  |  |  |
| 50 µg/mL (≈ 146 µM) | 60 µg/mL (≈ 175 µM) | 20 µg/mL (≈ 58.3 µM) | 50 µg/mL (≈ 146 µM) | 25 µg/mL (≈ 72.9 µM) | 25 µg/mL (≈ 72.9 µM) | 30 µg/mL (≈ 87.5 µM) | 50 µg/mL (≈ 146 µM) | C/C(=N/Nc1ccc(Cl)cc1)c1c(O)ccc2c(C)cc(=O)oc12 |  |  |  |  |  |  |  |  |  |
| 50 µg/mL (≈ 139 µM) | 60 µg/mL (≈ 166 µM) | 30 µg/mL (≈ 83.2 µM) | 40 µg/mL (≈ 111 µM) | 30 µg/mL (≈ 83.2 µM) | 50 µg/mL (≈ 139 µM) |  |  | Cc1ccccc1-n1cc(C=O)c(-c2c(O)ccc3c(C)cc(=O)oc23)n1 | inactive | inactive | 15.1 | 12.8 | 13.8 | 14.1 | 17.1 |  |  |
| 75 µg/mL (≈ 188 µM) | inactive | 50 µg/mL (≈ 126 µM) | inactive | inactive | inactive | inactive | inactive | C/C(=N/Nc1ccc([N+](=O)[O-])cc1[N+](=O)[O-])c1c(O)ccc2c(C)cc(=O)oc12 |  |  |  |  |  |  |  |  |  |
| inactive | 100 µg/mL (≈ 289 µM) | inactive | 30 µg/mL (≈ 86.6 µM) | 50 µg/mL (≈ 144 µM) | 50 µg/mL (≈ 144 µM) |  |  | Cc1cc(=O)oc2c(-c3nn(-c4ccccc4)cc3C=O)c(O)ccc12 | inactive | inactive | 50.1 | 39.4 | 42.1 | 46.4 | 57.8 |  |  |
| 35 µg/mL (≈ 91.9 µM) | 40 µg/mL (≈ 105 µM) | 15 µg/mL (≈ 39.4 µM) | 30 µg/mL (≈ 78.8 µM) | 15 µg/mL (≈ 39.4 µM) | 15 µg/mL (≈ 39.4 µM) | 25 µg/mL (≈ 65.7 µM) | 60 µg/mL (≈ 158 µM) | Cc1cc(=O)oc2c(-c3nn(-c4ccc(Cl)cc4)cc3C=O)c(O)ccc12 |  |  | 63.9 | 48.9 | 53.3 | 58.1 | 69.3 |  |  |
| 60 µg/mL (≈ 177 µM) | 50 µg/mL (≈ 148 µM) | 30 µg/mL (≈ 88.7 µM) | 50 µg/mL (≈ 148 µM) | 40 µg/mL (≈ 118 µM) | inactive | 30 µg/mL (≈ 88.7 µM) | 40 µg/mL (≈ 118 µM) | COc1ccccc1N/N=C(/C)c1c(O)ccc2c(C)cc(=O)oc12 |  |  |  |  |  |  |  |  |  |
| 50 µg/mL (≈ 133 µM) | 50 µg/mL (≈ 133 µM) | 30 µg/mL (≈ 79.7 µM) | 75 µg/mL (≈ 199 µM) | 25 µg/mL (≈ 66.4 µM) | 25 µg/mL (≈ 66.4 µM) | 50 µg/mL (≈ 133 µM) | 25 µg/mL (≈ 66.4 µM) | COc1ccccc1-n1cc(C=O)c(-c2c(O)ccc3c(C)cc(=O)oc23)n1 |  |  | 15.6 | 11.1 | 12 | 13.3 | 17.4 |  |  |
| inactive | 75 µg/mL (≈ 243 µM) | 40 µg/mL (≈ 130 µM) | inactive | 50 µg/mL (≈ 162 µM) | 25 µg/mL (≈ 81.1 µM) | 50 µg/mL (≈ 162 µM) | 75 µg/mL (≈ 243 µM) | C/C(=N/Nc1ccccc1)c1c(O)ccc2c(C)cc(=O)oc12 |  |  |  |  |  |  |  | inactive | inactive |
| 75 µg/mL (≈ 172 µM) | inactive | 40 µg/mL (≈ 91.7 µM) | 40 µg/mL (≈ 91.7 µM) | inactive | 20 µg/mL (≈ 45.8 µM) | inactive | inactive | Cc1cc(=O)oc2c(-c3nn(-c4ccc([N+](=O)[O-])cc4[N+](=O)[O-])cc3C=O)c(O)ccc12 |  |  | 51.1 | 34.7 | 41.9 | 47.1 | 56 |  |  |

| Structure (SMILES) | MIC (Streptococcus pyogenes [1]) | MIC (Aspergillus niger) | MIC (Staphylococcus aureus) | MIC (Escherichia coli [3]) | MIC (Cryptococcus neoformans) | MIC (Pseudomonas aeruginosa) | MIC (Candida albicans [5]) | MIC (Aspergillus flavus [6]) | Activity (Aspergillus flavus [2]) | Activity (Candida albicans [4]) | Activity [7] [%] | Activity [8] [%] | Activity [9] [%] | Activity [10] [%] | Activity [11] [%] | Activity (Streptococcus pyogenes [12]) | Activity (Escherichia coli [13]) |
| --- | --- | --- | --- | --- | --- | --- | --- | --- | --- | --- | --- | --- | --- | --- | --- | --- | --- |
| C[C@@H]1[C@H](O)[C@@H](C)/C=C/C=C/C=C/C=C/C=C/C=C/C=C/[C@H](O[C@@H]2O[C@H](C)[C@@H](O)[C@H](N)[C@@H]2O)C[C@@H]2O[C@](O)(C[C@@H](O)C[C@@H](O)[C@H](O)CC[C@@H](O)C[C@@H](O)CC(=O)O[C@H]1C)C[C@H](O)[C@H]2C(=O)O [AMPHOTERICIN B] |  | 50 µg/mL (≈ 54.1 µM) |  |  | 25 µg/mL (≈ 27.1 µM) |  | 25 µg/mL (≈ 27.1 µM) | 50 µg/mL (≈ 54.1 µM) |  |  |  |  |  |  |  |  |  |
| O=C(O)c1cn(C2CC2)c2cc(N3CCNCC3)c(F)cc2c1=O [CIPROFLOXACIN] | 50 µg/mL (≈ 151 µM) |  |  | 25 µg/mL (≈ 75.4 µM) |  |  |  |  |  |  |  |  |  |  |  |  |  |
